The text below walks through data of PubChem BioAssay AID652011 (Sanford-Burnham Center for Chemical Genomics, 2013).

For the assay, the target named is Hypoxia-inducible factor 1-alpha (Homo sapiens) (UniProt Q16665). Nature of the assay: HIF reporter inhibition across pancreatic and renal lines – cell-based, luminescence, MIAPaCa-2, 786-0, panel, SAR follow-up (AID 652011). Conditions: MIAPaCa-2/PANC HIF reporter, luciferase luminescence, desferoxamine, overnight, HIF1a, run 1; at 99 µM (top of the series). A digest of the protocol: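 Detection: luminescence, One-Glo; Reagent: desferoxamine; Incubation: overnight seeding and compound exposure, 37 °C, 5% CO2, 10-min detection.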
Chain of Hypoxia-inducible factor 1-alpha (Homo sapiens) (Q16665 whole entry, looked up): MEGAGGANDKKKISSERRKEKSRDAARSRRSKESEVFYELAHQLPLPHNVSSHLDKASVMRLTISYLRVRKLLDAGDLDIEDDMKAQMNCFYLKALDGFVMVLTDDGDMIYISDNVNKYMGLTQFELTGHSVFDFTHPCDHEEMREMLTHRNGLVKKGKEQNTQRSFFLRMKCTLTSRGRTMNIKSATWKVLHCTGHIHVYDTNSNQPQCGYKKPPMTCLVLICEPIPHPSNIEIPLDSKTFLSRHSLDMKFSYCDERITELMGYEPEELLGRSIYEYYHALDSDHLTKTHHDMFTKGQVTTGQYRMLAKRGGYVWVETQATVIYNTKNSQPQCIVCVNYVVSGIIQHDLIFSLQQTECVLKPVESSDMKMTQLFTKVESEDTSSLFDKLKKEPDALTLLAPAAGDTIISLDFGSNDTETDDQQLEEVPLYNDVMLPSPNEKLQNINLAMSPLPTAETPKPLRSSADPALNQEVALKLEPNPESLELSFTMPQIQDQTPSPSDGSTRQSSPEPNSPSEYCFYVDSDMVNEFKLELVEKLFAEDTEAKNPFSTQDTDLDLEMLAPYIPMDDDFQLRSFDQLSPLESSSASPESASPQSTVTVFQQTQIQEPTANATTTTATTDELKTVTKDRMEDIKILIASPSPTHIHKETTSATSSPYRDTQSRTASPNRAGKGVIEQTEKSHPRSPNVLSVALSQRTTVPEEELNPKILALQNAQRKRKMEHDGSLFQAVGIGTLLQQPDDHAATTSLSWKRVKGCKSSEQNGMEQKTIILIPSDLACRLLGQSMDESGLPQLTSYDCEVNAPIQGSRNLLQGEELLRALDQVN
Regarding `CCc1ccc(-c2noc(CCC(=O)NC3CC3)n2)cc1`, the inhibition (in general, the relative decrease from the control value, in per cent) is -66.8%.

As to `CCC(C)NC(=O)CCc1nc(-c2ccc(C(C)(C)C)cc2)no1` (stereo not given), the inhibition is -78.9%.

With `CC(C)(C)c1ccc(-c2noc(CCC(=O)Nc3ccccc3)n2)cc1`, the inhibition came out at 43%.

Consider `CCC(C)NC(=O)CCc1nc(-c2ccc(C(C)C)cc2)no1` (stereo not given), for which the inhibition is -41.9%.

On to `CNC(=O)CCc1nc(-c2ccc(C(C)(C)C)cc2)no1`, for which the inhibition stood at 21.1%.

As for `CC(C)(C)c1ccc(-c2noc(CCC(=O)Nc3cccnc3)n2)cc1`, the inhibition was 98.9%.

As for `CCCCc1ccc(-c2noc(CCC(=O)NC)n2)cc1`, the inhibition was -40.2%.

`C=CCNC(=O)CCc1nc(-c2ccc(C(C)(C)C)cc2)no1`: the inhibition is -8.77%.

As for `CC(C)CNC(=O)CCc1nc(-c2ccc(C(C)(C)C)cc2)no1`, the inhibition is -21.6%.

Take `CC(C)(C)c1ccc(-c2noc(CCC(=O)NC3CCC3)n2)cc1`: the inhibition turned out to be 31.6%.

Take `CCNC(=O)CCc1nc(-c2cccc(C)c2)no1`: the inhibition is -31.4%.

For the compound `CCCCc1ccc(-c2noc(CCC(=O)NC3CC3)n2)cc1`, the inhibition is 2.18%.

For `CCc1ccc(-c2noc(CCC(=O)NC(C)CC)n2)cc1` (stereo not given), the inhibition was -51.7%.

In the case of `CCNC(=O)CCc1nc(-c2ccc(CC)cc2)no1`, the inhibition was -35.2%.

For `CC(C)(C)c1ccc(-c2noc(CCC(=O)N3CCOCC3)n2)cc1`, the inhibition is -34.2%.

For `CNC(=O)CCc1nc(-c2ccc(C)cc2)no1`, the inhibition stood at 8.42%.

Regarding `CCOc1ccccc1NC(=O)CCc1nc(-c2ccc(C(C)(C)C)cc2)no1`, the inhibition was 54.8%.

Regarding `CC(C)(C)NC(=O)CCc1nc(-c2ccc(C(C)(C)C)cc2)no1`, the inhibition turned out to be 84.3%.

In the case of `CCCCc1ccc(-c2noc(CCC(=O)NCC)n2)cc1`, the inhibition was -6.32%.

For the compound `CCCNC(=O)CCc1nc(-c2ccc(C(C)(C)C)cc2)no1`, the inhibition is -1.08%.
